Assay outcomes from PubChem.
EBNA-1 inh: blocks EBNA-1 binding to DNA | AID 1950 | hit rate 0.34% among 300,000 | inhibition, % at 14.8 µM | EBNA-1 DNA binding, fluorescence polarization; in the data active = inhibition above about 28%
ZTA DNA inh: counter-screen for EBNA-1 inhibitors: inhibitors of Epstein-Barr virus ZTA | P03206 | ZTA-DNA binding, fluorescence polarization | inhibition, % at 11 µM | hit rate 0.15% among 320,000; in the data active = inhibition above about 33%
Target sequence (P03206 whole entry, looked up): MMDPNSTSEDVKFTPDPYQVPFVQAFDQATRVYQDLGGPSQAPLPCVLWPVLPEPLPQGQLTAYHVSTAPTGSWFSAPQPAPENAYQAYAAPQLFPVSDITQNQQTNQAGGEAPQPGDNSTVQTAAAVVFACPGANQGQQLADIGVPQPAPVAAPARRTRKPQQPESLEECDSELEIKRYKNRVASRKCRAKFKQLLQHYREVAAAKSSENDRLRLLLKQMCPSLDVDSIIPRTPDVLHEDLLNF
core dimer inh: blocks dimerization of HCV core protein | inhibition, % at 5 µM | hit rate 0.33% among 300,000 | TR-FRET GST/Flag-core106 dimerization, 1536-well;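 active = inhibition above the mean of all tested compounds plus 3 SD, set per screening campaign, cut at about 45% in these data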
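System – GST-tagged and Flag-tagged HCV core protein residues 1-106 · Repeats – one well for each compound · Technique – TR-FRET 671 and 617 nm emission · Doses – one concentration, 5 µM, in 0.5% DMSO · Times – 4 h, 22.5 °C incubation · Also added – Eu donor and XL665 acceptor anti-tag antibodies · Measure – percent inhibition of core106 dimerization signal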
SUMO HTRF inh: SUMOylation inhibition | P63279 | HTRF SUMOylation assay, SAE1/SAE2 + UBC9, in vitro | inhibition, % at 35 µM | hit rate 0.36% among 290,000 | AID 2006; in the data active = inhibition above about 50%, passing the limit was not always enough
Target sequence (P63279 whole entry, looked up): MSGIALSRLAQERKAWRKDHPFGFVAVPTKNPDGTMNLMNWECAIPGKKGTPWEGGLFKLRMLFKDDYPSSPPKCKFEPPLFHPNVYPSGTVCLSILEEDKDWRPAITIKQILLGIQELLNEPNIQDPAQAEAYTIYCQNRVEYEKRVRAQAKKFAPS
NS3 helicase inh: blocks Hepatitis C virus NS3 helicase unwinding | NS3 helicase DNA unwinding, Cy5 molecular beacon fluorescence | inhibition, % at 10.9 µM | hit rate 0.56% among 290,000 | AID 1800;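 active = inhibition above the mean of all tested compounds plus 3 SD, set per campaign, cut at about 35% in these data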;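 also: 0% = DMSO wells and 100% = thioflavine S control wells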
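System: HCV NS3 helicase fragment; control set: DMSO and thioflavine S; technique: Cy5 fluorescence at 0 and 60 min, beacon hairpin quenching; reagent: beacon DNA duplex substrate plus ATP; replicates: singlicate; schedule: 1 h reaction at 25 °C, ATP-initiated; medium: MOPS buffer pH 6.5 with MgCl2, DTT, Tween20, BSA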
NS3 hel confirm: HCV NS3 helicase inhibition, confirmation assay | shares compounds with NS3 helicase inh | NS3 helicase DNA unwinding, Cy5 molecular beacon fluorescence | inhibition, % at 10.9 µM | hit rate 31% among 1,600;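 active = inhibition above the mean of all tested compounds plus 3 SD, cutoff set per campaign, cut at about 36% in these data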
FID counter trip: displaces DNA intercalator in HCV helicase counter-screen; DNA fluorescent intercalator displacement, fluorescence; inhibition, % at 7.9 µM; hit rate 4% among 1,600; shares compounds with NS3 helicase inh; in the data active = inhibition above about 37%;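 also: 0% = vehicle and 100% = reference compound; higher means more displacement of ethidium bromide from the DNA hairpin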
DNA FID DR: DNA intercalator displacement in dose response; shares compounds with NS3 helicase inh; fluorescent intercalator displacement from DNA, fluorescence; IC50, µM; 120 tested, under 10 active; AID 2172; call rule not given here
* hit, by the source's call; / = no result shown. Shown are actives, neighbours in structure and some others; about 1.4% of the full set was active somewhere.

SMILES	EBNA-1 inh	ZTA DNA inh	core dimer inh	SUMO HTRF inh	NS3 helicase inh	NS3 hel confirm	FID counter trip	others
Cc1c(C(=O)N(CC(C)C)c2c(N)n(Cc3ccccc3)c(=O)[nH]c2=O)sc2nc3n(c(=O)c12)CCC3	-4.1	3.6	4.4	/	/	/	/
CCc1ccc(OCC(=O)Nc2ccc(S(=O)(=O)Nc3cc(C)on3)cc2)c(Br)c1	4.2	0.2	16.5	12.8	-15.8	/	/
CCCCN(CCCC)c1ccc(C(=O)c2ccccc2C(=O)O)c(O)c1	8.8	3.5	22.2	31.0	60.2*	75.6*	-13.7
COc1ccc(NC(=O)C2CCCN(C(=O)c3ccc(Cl)cc3)C2)cc1S(=O)(=O)N(C)C (stereo not drawn)	/	-1.5	/	/	/	/	/
COc1ccc(CCN(C)C2CCCN(C(=O)CCC(F)(F)F)C2)cc1OC (stereo not drawn)	3.1	-9.6	-8.1	9.1	0.8	/	/
O=C(NC(=S)NC1CCSC1=O)c1ccc([N+](=O)[O-])cc1 (stereo not drawn)	1.4	-0.8	3.6	2.3	42.9*	-17.3	12.8
CCOC(=O)C1=C(O)/C(=C\c2ccc(CNC(=O)C(=O)Nc3ccccc3)o2)N=C1C	1.2	4.3	13.8	18.7	39.6*	31.0	-8.1
O=C(NC(=S)NC1CCSC1=O)c1cccc([N+](=O)[O-])c1 (stereo not drawn)	-9.5	-19.4	-4.9	4.7	8.0	/	/
Cc1cc(C)c(C#N)c(N2CCCC(C(N)=O)C2)n1 (stereo not drawn)	-9.0	-4.2	-1.1	9.4	0.1	/	/
COc1ccccc1CCNC(=O)C(=O)NCC1OCCN1C(=O)c1ccc(Cl)cc1 (stereo not drawn)	-1.3	-12.3	-6.3	12.4	10.4	/	/
CCN(CC)S(=O)(=O)c1cc(NC(=O)c2cc([N+](=O)[O-])ccc2N2CCOCC2)ccc1C	2.3	-8.8	-1.2	5.4	-2.4	/	/
O=C1CC(=O)N(c2ccccc2)c2ccccc21	3.7	8.5	2.7	1.4	-4.4	/	/
Cc1occc1C(=O)N(Cc1nc(-c2ccccc2)no1)C(C)C	-0.5	-1.9	0.0	9.8	3.7	/	/
O=C(N/N=C/c1cc(Cl)cc([N+](=O)[O-])c1O)c1ccc2c(c1)OCO2	-14.8	-11.9	-32.3	3.3	52.2*	-7.7	6.6
COc1cc2[nH]c(C(=O)Nc3ccc(F)cc3)cc2c(OC)c1OC	-18.1	-16.4	-52.6	18.1	-12.1	/	/
CC(C)C(NS(=O)(=O)c1ccc2c(c1)Cc1cc(S(=O)(=O)NC(C(=O)O)C(C)C)ccc1-2)C(=O)O (stereo not drawn)	2.4	-20.5	-0.6	-2.4	3.1	/	/
Cc1ccc(-c2csc(N/N=C/c3ccco3)n2)c(C)c1	6.1	10.2	2.3	9.7	39.7*	-9.6	10.1
NC1=C(c2ccccc2)C(=O)NC1=O	5.9	3.5	-1.6	-0.3	36.7*	-10.8	20.0
COc1ccc(C2=NS(=O)(=O)N(C)C(C(=O)NCc3cccs3)=C2)cc1OC	9.8	6.2	5.2	2.2	-4.0	/	/
O=C(CSc1nc2cc([N+](=O)[O-])ccc2n1-c1ccccc1)NCc1ccc2c(c1)OCO2	3.6	6.7	22.6	-9.8	40.4*	28.4	4.0
CCCCOc1ccc(N2C(=O)CC(N(O)c3ccccc3)C2=O)cc1 (stereo not drawn)	4.7	-5.1	8.9	14.5	37.2*	-2.0	13.3
CCOC(=O)c1ccc2c(c1)C1C=CCC1C(C(=O)O)N2 (stereo not drawn)	19.0	22.8	87.6*	59.6*	39.3*	91.5*	-6.3
CCOCCOC(=O)c1[nH]c2c(c1C)C(=O)CC(c1ccccc1)C2 (stereo not drawn)	0.1	7.1	0.8	-1.7	-4.5	/	/
O=C1Cc2ccccc2C(=O)N1c1cccc(Cl)c1	-4.4	-5.6	-5.1	16.3	36.8*	-18.6	19.0
COc1ccc(OCC(=O)N(Cc2ccco2)C2CCS(=O)(=O)C2)cc1 (stereo not drawn)	5.8	-3.3	1.0	7.1	33.6	/	/
SMILES	EBNA-1 inh	ZTA DNA inh	core dimer inh	SUMO HTRF inh	NS3 helicase inh	NS3 hel confirm	FID counter trip	others
O=C(CSc1nc(=O)n(CCCN2CCOCC2)c2c1CCC2)Nc1ccc([N+](=O)[O-])cc1	-4.5	-1.4	7.1	/	/	/	/
O=C(C(Cc1ccccc1)n1cccc1)N1CCN(Cc2ccccc2)CC1 (stereo not drawn)	-5.8	-6.4	10.8	5.8	42.4*	-9.1	14.0
O=C(NCc1ccco1)C(=O)NCC1OCCN1S(=O)(=O)c1cc(F)ccc1F (stereo not drawn)	4.7	-1.8	1.8	10.6	48.8*	-7.4	11.1
O=C1CC(=O)N(c2ccccc2)N1c1ccccc1	2.1	2.0	3.3	29.8	38.4*	16.3	-7.2
COc1ccc(NC(=O)/C(C#N)=C\C=C\c2ccco2)cc1	2.5	-4.4	-0.5	44.6	84.8*	-4.1	-0.2
O=C1C(=O)N(c2ccccn2)C(c2ccc(F)cc2)/C1=C(/O)c1ccc(Br)cc1 (stereo not drawn)	-5.3	-15.0	-4.0	19.5	24.0	/	/
NNc1nc2c(-c3cccc(C(F)(F)F)c3)nnn2c2ccccc12	/	/	/	26.3	43.1*	-0.4	16.8
COc1cc(C(=O)N/C(=C/c2ccc(F)cc2)C(=O)NC(C(=O)O)c2ccccc2)cc(OC)c1OC (stereo not drawn)	-12.4	-23.1	-8.1	-0.3	36.6*	-12.8	-10.3
Cc1c(C(=O)O)sc2nc(/C=C/c3cccc(F)c3)[nH]c(=O)c12	-14.8	-7.8	6.8	30.0	63.3*	-11.8	10.5
O=C(O)C1Nc2c(C(F)(F)F)ccc(Cl)c2C2C=CCC12 (stereo not drawn)	6.4	-2.9	1.6	30.3	16.4	/	/
Cc1ccc(/C=C/C(=O)c2ccccc(=O)c2O)c(C)c1	7.2	3.7	23.6	16.7	37.5*	77.1*	16.6	DNA FID DR=>79.4
COc1cc2ccccc2nn1	5.9	1.3	-1.5	23.3	-1.2	/	/
COc1ccc(S(=O)(=O)N2CCOC23CCN(S(=O)(=O)c2c(C)cc(C)cc2C)CC3)cc1	-2.4	-10.4	4.6	/	/	/	/
C/C(CC(=O)Nc1ccc(Cl)c(C(F)(F)F)c1)=N\NC(=O)c1ccccc1O	3.3	16.0	-4.4	-0.1	40.6*	3.9	13.5
Cc1cc(C)c2c(c1)NC(C(=O)O)C1CC=CC21 (stereo not drawn)	-2.6	10.7	38.5	24.2	43.8*	97.5*	-7.1	DNA FID DR=>79.4
COc1ccc(/C(O)=C2/C(=O)C(=O)N(c3ccccn3)C2c2ccc(C(C)C)cc2)cc1 (stereo not drawn)	/	/	/	15.6	38.9*	84.9*	-12.9	DNA FID DR=>79.4
COc1ccc(CCNC(=O)C(=O)NCC2OCCN2S(=O)(=O)c2ccccc2)cc1 (stereo not drawn)	2.9	0.5	14.0	2.6	37.1*	-11.5	-47.3
CN(C)/C=C1\C(=O)N(c2ccc([N+](=O)[O-])cc2)N=C1c1ccccc1	3.5	5.6	8.9	10.7	40.0*	53.3*	9.7
